The values that follow come from ChEMBL document CHEMBL1124344, “5-Piperazinylalkyl-2(3H)-oxazolones with neuroleptic activity” (J Med Chem, 1989).

For orientation: inhibition in vivo means the change of the read-out against control, counted positive when it falls. A lower inhibition in vivo goes with little suppression. The LD50 is the dose expected to kill half of the subjects tested. Lower therefore signals greater toxicity. The term ED50 denotes the midpoint of the dose-response relation. A low value points to an effect at a small dose.

Data set [1] concerns Rattus norvegicus. In words: Activity to evoke catalepsy in rats, by administering perorally at a dose of 20 mg/kg. Type of data set: functional. Particulars: route oral, read-out: Inhibition. In a few lines: (§1)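 Rats fasted overnight and given oral doses in arabic gum suspension (10 mL/kg), 1 h before screening or 1 and 5 h before profile testing. Forelegs placed on a horizontal bar 7 cm high, three times at 5-min intervals. Immobility of at least 15 s counts as catalepsy. ED50 is the dose giving catalepsy in 50% of rats, by probit analysis. Parenthetical entries give the maximal dose and percent activity.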

For data set [2], the system named is Rattus norvegicus. The data set is described as follows: Antagonistic activity against apomorphine-induced stereotypy in rats, by administering perorally at a dose of 20 mg/kg. Type of data set: functional. The conditions noted are these: route oral. Put shortly:
(§2)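 Male rats fasted overnight and given oral doses in arabic gum suspension (10 mL/kg) 1 h, or 1 and 5 h, before challenge. Apomorphine 3 mg/kg iv, with stereotypy observed 20 min later. ED50 is the dose inhibiting stereotypy in 50% of rats, per Janssen's method. Parenthetical entries give the maximal dose and percent activity.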

The nature of data set [3]: Lethal dose in mice (LD50) following i.p. dosing. Type of data set: toxicity, organism-based. Particulars: mouse, in vivo, ip. Put shortly: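 Acute toxicity tested in mice by the intraperitoneal route. LD50 is the dose killing 50% of treated mice, computed by Finney probit analysis; values are approximate.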
For data set [4], the system named is Mus musculus. In words: Inhibition of spontaneous motor activity in mice, by administering perorally at a dose of 10 mg/kg. Type of data set: functional. The conditions noted are these: route oral. Put shortly: (§3)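 Mice in groups of five were dosed orally with gum arabic suspensions at 10 mL/kg after an overnight fast, with a vehicle control group. Locomotion was counted for 10 min in a photocell activity cage, in at least two groups per dose. ED50, by probit analysis, is the dose giving 50% inhibition against controls.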

For data set [5], the system named is Mus musculus. The data set is described as follows: Antagonistic activity against amphetamine-induced Hypermobility in mice, by administering perorally at a dose of 10 mg/kg. Type of data set: functional. The conditions noted are these: route oral. In a few lines:
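Male mice in groups of five, fasted overnight, given oral drug in arabic gum suspension (10 mL/kg) 1 or 5 h ahead. Amphetamine 4 mg/kg ip given 30 min after drug. Ten minutes later locomotion is recorded for 15 min in a photocell actophotometer. ED50 is 50% reduction versus control hypermotility, by probit analysis. Parenthetical entries give the maximal dose and percent activity.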

Data set [6] has as its system Mus musculus. The data set is described as follows: Inhibition of spontaneous motor activity in mice, by administering perorally at a dose of 40 mg/kg. Particulars: route oral. Type of data set: functional. Put shortly:
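Mice fasted overnight, then dosed orally with compound (weighed as base) suspended in arabic gum, 10 mL/kg, with vehicle controls; 1 h pretreatment for screening tests, 1 or 5 h for others. Groups of five; locomotor activity counted 10 min in photocell activity cage, at least two groups per dose. ED50 = dose giving 50% inhibition versus controls, by probit analysis.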

Data set [7] concerns Mus musculus. In words: Inhibition of amphetamine-induced hypermobility in mice following p.o. administration. The conditions noted are these: po. Type of data set: functional. In a few lines:
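Compounds were given orally to male mice (gum arabic suspension, 10 mL/kg, fasted) in groups of five. Amphetamine 4 mg/kg ip followed 30 min later. After another 10 min, motility was recorded for 15 min with a photocell actophotometer. ED50, by probit analysis, is the dose giving 50% reduction against controls.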

Data set [8] concerns Rattus norvegicus. The data set is described as follows: Activity to evoke catalepsy in rats, by administering perorally at a dose of 40 mg/kg. Type of data set: functional. Particulars: route oral. In a few lines:
as §1

The subject of data set [9] is Rattus norvegicus. In words: Antagonistic activity against apomorphine-induced stereotypy in rats, by administering perorally at a dose of 40 mg/kg. Type of data set: functional. The conditions noted are these: route oral. Put shortly: as §2
Data set [10] concerns Rattus norvegicus. The data set is described as follows: Antagonistic activity against apomorphine-induced stereotypy in rats, by administering perorally. Particulars: po. Type of data set: functional. In a few lines: as §2
The subject of data set [11] is Mus musculus. In words: Inhibition of spontaneous motor activity in mice, by administering perorally. Type of data set: functional. The conditions noted are these: po. Put shortly: as §3
Data set [12] deals with Rattus norvegicus. In words: Activity to evoke catalepsy in rats, by administering perorally at a dose 150 mg/kg. Type of data set: functional. The conditions noted are these: route oral. In a few lines: as §1

For `Oc1nc(-c2ccc(-c3ccccc3)cc2)c(CCN2CCN(c3ccccc3)CC2)o1`, the percent of rats showing catalepsy at 20 mg/kg in data set [1] was determined as 0%. 20 mg/kg produced 0% inhibition in vivo in data set [2]. In addition, the LD50 in [3] was 750 mg/kg. In addition, the results for the inhibition in vivo at 10 mg/kg in data set [4] and in data set [5] were 32% and 33%, respectively.

For `Oc1nc(-c2ccc(F)cc2)c(CCN2CCN(c3ccc(Cl)cc3Cl)CC2)o1`, the inhibition in vivo at 40 mg/kg was determined as 45% in [6], 0% in data set [8] and 0% in [9]. In [7], this molecule showed an ED50 of 23.9 mg/kg. In addition, in data set [3], the median lethal dose (LD50) stood at 1000 mg/kg.

Consider `CCn1c(-c2ccc(F)cc2)c(CCN2CCN(c3ccccc3)CC2)oc1=O`, for which the ED50 amounted to 75 mg/kg in data set [10], 17 mg/kg in data set [7] and 15.4 mg/kg in data set [11]. The molecule further returned an inhibition in vivo at 150 mg/kg in data set [12] of 0%. For the same molecule, in data set [3], the LD50 came out at 750 mg/kg.
